In the library only some 3.7% were active in any assay of this set; here they are far more common.
Kir21 inh = blocks the mouse Kir2.1 inward-rectifier potassium channel | 310,000 compounds, 0.85% hits | HEK293-Kir2.1, FluxOR thallium flux fluorescence; active compounds read low | B-score at 10 µM | AID 1672 | P35561;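 active = fluorescence ratio B-score at or below minus 3 SD of library scores, with starting-brightness B-score within 2 SD, cut at about -4.2 in these data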;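 note: channel flux triggered by added potassium and thallium sulfate stimulus; B-score of peak minus minimum fluorescence over baseline after thallium stimulus; more negative B-score means stronger Kir2.1 block with less thallium influx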
KCNQ1 pot = potentiators or activators of human KCNQ1 potassium channel; P51787; CHO-K1 KCNQ1, thallium flux FluxOR fluorescence; active compounds read high; B-score at 10 µM; 310,000 compounds, 0.35% hits;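 active = fluorescence ratio B-score, a plate-corrected score, at least three library SD, with initial intensity B-score within 5 SD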
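Material: CHO-K1 cells stably expressing KCNQ1. Medium: assay buffer for compound exposure, DMSO matched across wells. Reagent: K+/Tl+ depolarizing stimulus. Compound dosing: single-concentration screen. Times: 37 °C overnight plating, 90-min dark dye load, 20-min compound pretreatment. Technique: FluxOR Tl+ flux fluorescence.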
KCNQ1 block = blocks the human KCNQ1 potassium channel. 310,000 compounds, 1.3% hits. AID 2642. B-score at 10 µM. CHO-K1 KCNQ1, FluxOR thallium flux fluorescence; active compounds read high. P51787;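 active = compounds whose thallium flux B-score, printed positive for inhibition, exceeds three library SD while starting fluorescence stays within three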;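 note: channel opened by potassium depolarization with thallium stimulus after 20 min compound exposure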
hERG protect = hERG (human) protection from proarrhythmic block; Q12809; CHO-hERG, FluxOR thallium flux, dofetilide IC70 present; activation (rescue from dofetilide block), less the hit threshold, % at 10 µM; 310,000 compounds, 0.51% hits; AID 1511;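 active = activation above the mean of controls blocked by dofetilide plus 5 SD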;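 note: thallium influx through hERG after potassium depolarization seen as dye fluorescence rise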
KCNK9 block = blocks the human KCNK9 two-pore domain potassium channel. Q9NPC2. HEK293 KCNK9, FluxOR thallium flux fluorescence; active compounds read low. B-score at 10 µM. 310,000 compounds, 1.2% hits. AID 488922;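 active = ratio B-score over 3 SD below the library mean, with starting fluorescence within 5 SD of its mean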;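 note: negative B-score means less thallium flux so channel inhibition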
KCNK3 inh = human KCNK3 channel inhibition, primary screen; O14649; CHO-KCNK3 thallium flux, FluxOR fluorescence; active compounds read low; B-score at 10 µM; 340,000 compounds, 0.84% hits; AID 602410;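 active = B-score under library mean minus 4 SD, starting fluorescence ratio at most library mean plus 5 SD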;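 note: more negative B-score means stronger inhibition of thallium flux through KCNK3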
Target sequence (O14649 whole entry, looked up): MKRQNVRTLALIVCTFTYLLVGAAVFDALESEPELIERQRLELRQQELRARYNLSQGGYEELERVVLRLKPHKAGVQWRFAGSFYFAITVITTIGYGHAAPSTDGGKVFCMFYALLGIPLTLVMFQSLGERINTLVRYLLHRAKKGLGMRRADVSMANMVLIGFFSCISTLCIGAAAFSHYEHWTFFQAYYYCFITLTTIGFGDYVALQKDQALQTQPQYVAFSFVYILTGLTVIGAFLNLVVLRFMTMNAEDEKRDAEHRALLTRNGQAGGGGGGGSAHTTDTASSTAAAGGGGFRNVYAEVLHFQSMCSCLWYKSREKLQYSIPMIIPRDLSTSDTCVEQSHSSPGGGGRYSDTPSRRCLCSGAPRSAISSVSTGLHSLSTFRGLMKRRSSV
KCNK9 block conf = human KCNK9 inhibitor confirmation; shares compounds with KCNK9 block; 4,900 compounds, 43% hits; HEK293 KCNK9 cells, FluxOR thallium flux fluorescence; inhibition, % at 10 µM;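 active = thallium signal inhibited by more than 5 SD of the compound-free buffer control wells, on both duplicate plates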
Kir2-1 spec = tests whether KCNK9 modulators also affect mouse Kir2.1 | shares compounds with KCNK9 block | Kir2.1 cells, FluxOR thallium flux fluorescence | inhibition, % at 10 µM | 4,900 compounds, 4% hits;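 active = thallium signal drop more than 5 SD beyond the mean of the no-compound control wells, seen in both duplicate plates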;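 note: signal is fluorescence rise after thallium addition divided by baseline fluorescence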
KCNK9 uninduced = non-induced cell nonspecific activity of KCNK9 modulators | shares compounds with KCNK9 block | non-induced KCNK9-HEK293, FluxOR thallium flux | inhibition, % at 10 µM | 4,900 compounds, 40% hits;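 active = thallium signal drop beyond 5 SD of the untreated control mean, on both duplicate plates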
A number is an active result; - = inactive; . = not tested or not shown.

SMILES	Kir21 inh	KCNQ1 pot	KCNQ1 block	hERG protect	KCNK9 block	KCNK3 inh	KCNK9 block conf	Kir2-1 spec	KCNK9 uninduced
O=C(Nc1ccccn1)c1cc(-c2ccc(Cl)s2)nc2ccccc12	.	.	.	.	.	-	.	.	.
COc1ccc(-c2nnc(SCc3cc(C)cc(C)c3)o2)cc1	-	-	-	-	-	-	-	-	-
COc1cc(Cl)cc2c1Sc1ccccc1/C2=C/CCN(C)C	-12.7	-	-	-	-	-	-	-	-
CC1CCN(C(=O)/C=C/c2ccc(C(C)(C)C)cc2)CC1	-	-	-	-	-9	-	62%	-	50%
CC(C)CCNC(=O)c1onc(CSc2ccc(Cl)cc2)c1C(=O)NCCC(C)C	-	-	-	-	-	-	-	-	-
COc1ccc(OC)c(C(c2nnnn2C2CCCC2)N2CCN(c3ccc(F)cc3)CC2)c1 (centres undefined)	-	-	6	-	-15	-	52%	-	44%
CCOc1ccccc1NC(=O)c1ccc(Cl)c(NC(=O)CC(c2ccccc2)c2ccccc2)c1	-	-	-	-	-9.9	-	49%	-	30%
CC(C)(C)n1nnnc1C(c1ccc(F)cc1)N(Cc1ccc(F)cc1)Cc1ccco1 (centres undefined)	-	-	7	-	-15	-	72%	-	40%
Cc1ccc(/C=C2\SC(=S)N(C(Cc3ccccc3)C(=O)O)C2=O)cc1 (centres undefined)	-	-	-	-	-	-	-	-	-
CC1=C(c2ccccc2)SC2=NCCN21	-	-	-	-	-	-	.	.	.
CCN(CC(=O)Nc1c(F)cccc1F)C(=O)CCN1C(=O)C2CCCCC2C1=O (centres undefined)	-	-	-	-	-	-	.	.	.
Fc1ccc(-c2nc3c(Cl)cc(C(F)(F)F)cn3c2Cl)cc1	-	-	-	-	-	-	.	.	.
Cc1ccc(CNC(=O)c2ccc(Cl)c(S(=O)(=O)N3CCCCC3)c2)cc1	.	.	.	.	.	-	.	.	.
COc1ccc(NC(=O)CN2CCN(c3ccccc3Cl)CC2)cc1	-	-	-	-	-	-	-	-	-
CCc1ccc(OCC(=O)NNC(=O)c2cc(S(=O)(=O)N(C)C)ccc2N2CCCC2)cc1	-	-	-	-	-	-	-	-	-
COc1cccc(-c2ocnc2C(=O)Nc2ccc(N3CCOCC3)cc2N2CCOCC2)c1	-	-	-	-	-	-	.	.	.
C[C@H](NC(=O)c1nc[nH]c1C(=O)N1CCc2ccccc2C1)c1ccccc1	.	.	.	.	.	-	.	.	.
Cc1c(C(=O)OCC(=O)c2c(N)n(CC(C)C)c(=O)n(C)c2=O)oc2ccccc12	-	-	-	-	-	-	-	-	-
CCOCCOC(=O)COC(=O)c1ccccc1NC(=O)c1ccccc1	-	-	-	-	-	-	-	-	-
COC(=O)c1cc(C(=O)NNC(=O)c2ccc3c(c2)OCO3)cc([N+](=O)[O-])c1	.	.	.	.	.	-	.	.	.
C=CCOc1ccc(/C=C/C(=O)N2CCCN(S(=O)(=O)c3c(C)noc3C)CC2)cc1	.	.	.	.	.	-	.	.	.
Cc1ccc(COC(=O)c2cccc(S(=O)(=O)N3CCCCCC3)c2)cc1	.	.	.	.	.	-	.	.	.
COc1ccc(C(=O)COC(=O)C(CCSC)NS(=O)(=O)c2ccc(Cl)cc2)cc1 (centres undefined)	-	-	-	-	-	-	-	-	-
CCc1nc(N2CCC(C)CC2)c2oc3ccccc3c2n1	-	-	-	-	-14	-	46%	-	36%
CC(C)OC(=O)c1cccc(C(=O)Nc2cccc(NC(=O)c3cccc(C(=O)OC(C)C)n3)n2)n1	-	-	-	-	-13	-	64%	-	-
O=C(COC(=O)c1ccc(O)cc1)Nc1cc(C(F)(F)F)ccc1Cl	-	-	-	-	-	-	.	.	.
Cc1cc(C[n+]2ncsc2N)c2ncccc2c1	-	-	-	-	-	-	.	.	.
CCOc1ccc(C(=O)NCC(=O)Nc2ncccc2C)cc1OCC	-	-	-	-	-	-	51%	-	-
CCNc1nc(NC(C)C)nc(N(C#N)CC(=O)OC)n1	-	-	-	-	-	-	.	.	.
